# From ChEMBL document CHEMBL2086221, “Armeniaspiroles, a new class of antibacterials: Antibacterial activities and total synthesis of 5-chloro-Armeniaspirole A” (Bioorg Med Chem Lett, 2012)
# Active and inactive are the calls of the source. The calls are words filed in the database; no cut-off is given here.
# Legend:
# Staphylococcus aureus [1] = assay: Antibacterial activity against methicillin-resistant Staphylococcus aureus ATCC 33592 at >1 ug/mL after 48 hrs; format: functional, organism-based
# Streptococcus pneumoniae [2] = assay: Antibacterial activity against penicillin-resistant Streptococcus pneumoniae DSM 11865 at >1 ug/mL after 48 hrs; format: functional, organism-based
# Enterococcus faecium [3] = assay: Bacteriostatic activity against vancomycin-resistant Enterococcus faecium DSM 17050 by time kill study; format: functional, organism-based
# Escherichia coli [4] = assay: Bacteriostatic activity against Escherichia coli ATCC 35218 expressing LacR by time kill study; format: functional, organism-based
# Streptococcus pneumoniae [5] = assay: Bacteriostatic activity against penicillin-resistant Streptococcus pneumoniae DSM 11865 by time kill study in presence of fetal calf serum; format: functional, organism-based
# Pseudomonas aeruginosa [6] = assay: Antibacterial activity against Pseudomonas aeruginosa ATCC 27853 at >1 ug/mL after 48 hrs; format: functional, organism-based
# Pseudomonas aeruginosa [7] = assay: Bacteriostatic activity against Pseudomonas aeruginosa ATCC 27853 by time kill study in presence of fetal calf serum; format: functional, organism-based
# Enterococcus faecium [8] = assay: Bacteriostatic activity against vancomycin-resistant Enterococcus faecium DSM 17050 by time kill study in presence of fetal calf serum; format: functional, organism-based
# Staphylococcus aureus [9] = assay: Bacteriostatic activity against methicillin-resistant Staphylococcus aureus ATCC 33592 by time kill study in presence of fetal calf serum; format: functional, organism-based
# Pseudomonas aeruginosa [10] = assay: Bacteriostatic activity against Pseudomonas aeruginosa ATCC 27853 by time kill study; format: functional, organism-based
# Escherichia coli [11] = assay: Bacteriostatic activity against Escherichia coli ATCC 35218 expressing LacR by time kill study in presence of fetal calf serum; format: functional, organism-based
# Enterococcus faecium [12] = assay: Antibacterial activity against vancomycin-resistant Enterococcus faecium DSM 17050 at >1 ug/mL after 48 hrs; format: functional, organism-based
# Escherichia coli [13] = assay: Antibacterial activity against Escherichia coli ATCC 35218 expressing LacR at >1 ug/mL after 48 hrs; format: functional, organism-based
# Staphylococcus aureus [14] = assay: Antibacterial activity against methicillin-resistant Staphylococcus aureus ATCC 33592 infected in iv dosed mouse assessed as decrease in bacteremia; format: functional, organism-based
# Staphylococcus aureus [15] = assay: Antibacterial activity against methicillin-resistant Staphylococcus aureus ATCC 33592; format: functional; details: Staphylococcus aureus, ATCC 33592
# Escherichia coli [16] = assay: Antibacterial activity against Escherichia coli ATCC 35218 expressing LacR; format: functional
# Staphylococcus aureus [17] = assay: Antibacterial activity against methicillin-resistant Staphylococcus aureus ATCC 33592 infected in iv dosed mouse assessed as increase in host survival; format: functional, organism-based
# Cytochrome P450 2D6 = Cytochrome P450 2D6 (Homo sapiens, UniProt P10635); assay: Inhibition of CYP2D6; format: ADME
# Staphylococcus aureus [18] = assay: Antibacterial activity against methicillin-resistant Staphylococcus aureus ATCC 33592 infected in mouse assessed as host survival at 20 mg/kg/day, sc relative to control; format: functional; details: ATCC 33592, sc, route subcutaneous
# Outline: (§1)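 Mice with MRSA ATCC33592 septicemia were dosed sc at 20, 40 or 80 mg/kg/d in 5% ethanol/5% Solutol/Tris-NaCl buffer pH 9. Survival was scored in six animals per group, and log reduction of blood bacteremia in five animals per group. Results are given as mean ± sem against the vehicle-treated group (P < 0.05 or P < 0.001).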
# hERG (KCNH2) = hERG (KCNH2) (Homo sapiens, UniProt Q12809); assay: Inhibition of human ERG at 10 uM
# [19] = Solubility of the compound in PBS buffer at pH 7.4; format: physicochemical
# [20] = Clearance in Swiss mouse at 7.5 mg/kg, iv; format: ADME, organism-based; parameters: dose 7.5 mg/kg, route intravenous; details: in vivo
# Outline: (§2)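 Male Swiss mice dosed 7.5 mg/kg iv; plasma pharmacokinetics gave clearance, steady-state volume of distribution, Cmax and plasma half-life.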
# [21] = Half life in Swiss mouse plasma at 7.5 mg/kg, iv; format: ADME, organism-based; parameters: dose 7.5 mg/kg, route intravenous; outline: as §2
# [22] = Drug degradation in PBS buffer over 24 hrs in presence of GSH; format: physicochemical; details: PBS buffer with GSH; read-out: Drug degradation
# Outline: (§3)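 Parent compound incubated in PBS buffer with 10 mM GSH or 10 mM i-BuNH2 for 24 h; read-out is the decrease in parent compound concentration over that period.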
# Staphylococcus aureus [23] = assay: Antibacterial activity against methicillin-resistant Staphylococcus aureus ATCC 33592 infected in mouse assessed as log reduction in bacteremia at 10 mg/kg/day, iv relative to control; format: functional
# Staphylococcus aureus [24] = assay: Antibacterial activity against methicillin-resistant Staphylococcus aureus ATCC 33592 infected in mouse assessed as host survival at 10 mg/kg/day, iv relative to control; format: functional
# Staphylococcus aureus [25] = assay: Antibacterial activity against methicillin-resistant Staphylococcus aureus ATCC 33592 infected in mouse assessed as log reduction in bacteremia at 3 mg/kg/day, iv relative to control; format: functional
# [26] = Cmax in Swiss mouse at 7.5 mg/kg, iv; format: ADME, organism-based; parameters: dose 7.5 mg/kg, route intravenous; details: in vivo; outline: as §2
# Staphylococcus aureus [27] = assay: Antibacterial activity against methicillin-resistant Staphylococcus aureus ATCC 33592 infected in mouse assessed as log reduction in bacteremia at 40 mg/kg/day, sc relative to control; format: functional; details: route subcutaneous; outline: as §1
# Staphylococcus aureus [28] = assay: Antibacterial activity against methicillin-resistant Staphylococcus aureus ATCC 33592 infected in mouse assessed as host survival at 3 mg/kg/day, iv relative to control; format: functional
# Streptococcus pneumoniae [29] = assay: Antibacterial activity against penicillin-resistant Streptococcus pneumoniae DSM 11865; format: functional; details: Streptococcus pneumoniae, DSM 11865
# Enterococcus faecium [30] = assay: Antibacterial activity against vancomycin-resistant Enterococcus faecium DSM 17050; format: functional; details: Enterococcus faecium, DSM 17050
# Staphylococcus aureus [31] = assay: Antibacterial activity against methicillin-resistant Staphylococcus aureus ATCC 33592 infected in mouse assessed as log reduction in bacteremia at 15 mg/kg/day, iv relative to control; format: functional
# Cytochrome P450 3A4 = Cytochrome P450 3A4 (Homo sapiens, UniProt P08684); assay: Inhibition of CYP3A4; format: ADME
# Staphylococcus aureus [32] = assay: Antibacterial activity against methicillin-resistant Staphylococcus aureus ATCC 33592 infected in mouse assessed as host survival at 40 mg/kg/day, sc relative to control; format: functional; details: ATCC 33592, sc, route subcutaneous; outline: as §1
# Staphylococcus aureus [33] = assay: Antibacterial activity against methicillin-resistant Staphylococcus aureus ATCC 33592 infected in mouse assessed as host survival at 80 mg/kg/day, sc relative to control; format: functional; details: ATCC 33592, sc, route subcutaneous; outline: as §1
# [34] = Volume of distribution at steady state in Swiss mouse at 7.5 mg/kg, iv; format: ADME, organism-based; parameters: dose 7.5 mg/kg, route intravenous; details: in vivo, read-out: Vdss; outline: as §2
# Staphylococcus aureus [35] = assay: Antibacterial activity against methicillin-resistant Staphylococcus aureus ATCC 33592 infected in mouse assessed as log reduction in bacteremia at 80 mg/kg/day, sc relative to control; format: functional; details: route subcutaneous; outline: as §1
# Staphylococcus aureus [36] = assay: Antibacterial activity against methicillin-resistant Staphylococcus aureus ATCC 33592 infected in mouse assessed as log reduction in bacteremia at 20 mg/kg/day, sc relative to control; format: functional; details: route subcutaneous; outline: as §1
# [37] = Drug degradation in PBS buffer over 24 hrs in presence of i-BuNH2; format: physicochemical; details: PBS buffer with i-BuNH2; read-out: Drug degradation; outline: as §3
# Pseudomonas aeruginosa [38] = assay: Antibacterial activity against Pseudomonas aeruginosa ATCC 27853; format: functional
# Staphylococcus aureus [39] = assay: Antibacterial activity against methicillin-resistant Staphylococcus aureus ATCC 33592 infected in mouse assessed as host survival at 15 mg/kg/day, iv relative to control; format: functional
# [40] = Chemical stability of the compound in PBS buffer up to 24 hrs at pH 7.4; format: physicochemical; details: pH 7.4, 24 h
# Staphylococcus aureus [41] = assay: Antibacterial activity against methicillin-resistant Staphylococcus aureus ATCC 33592 infected in mouse assessed as host survival at 20 mg/kg/day, iv relative to control; format: functional
# Staphylococcus aureus [42] = assay: Antibacterial activity against methicillin-resistant Staphylococcus aureus ATCC 33592 infected in mouse assessed as log reduction in bacteremia at 20 mg/kg/day, iv relative to control; format: functional
# Chain of Cytochrome P450 2D6 (P10635 whole entry): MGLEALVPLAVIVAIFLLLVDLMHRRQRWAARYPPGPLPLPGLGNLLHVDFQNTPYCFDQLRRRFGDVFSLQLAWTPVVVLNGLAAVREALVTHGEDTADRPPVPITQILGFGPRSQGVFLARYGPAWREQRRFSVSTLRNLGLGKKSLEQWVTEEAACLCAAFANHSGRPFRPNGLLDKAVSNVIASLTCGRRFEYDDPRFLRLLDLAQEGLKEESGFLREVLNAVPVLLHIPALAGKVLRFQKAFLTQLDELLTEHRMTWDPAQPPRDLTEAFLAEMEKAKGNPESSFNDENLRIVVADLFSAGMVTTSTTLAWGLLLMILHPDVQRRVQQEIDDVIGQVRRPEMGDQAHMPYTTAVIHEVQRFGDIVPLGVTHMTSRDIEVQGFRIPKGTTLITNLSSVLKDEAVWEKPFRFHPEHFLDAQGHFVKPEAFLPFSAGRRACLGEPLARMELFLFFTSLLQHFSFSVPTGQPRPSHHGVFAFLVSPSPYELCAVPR
# Chain of hERG (KCNH2) (Q12809 whole entry): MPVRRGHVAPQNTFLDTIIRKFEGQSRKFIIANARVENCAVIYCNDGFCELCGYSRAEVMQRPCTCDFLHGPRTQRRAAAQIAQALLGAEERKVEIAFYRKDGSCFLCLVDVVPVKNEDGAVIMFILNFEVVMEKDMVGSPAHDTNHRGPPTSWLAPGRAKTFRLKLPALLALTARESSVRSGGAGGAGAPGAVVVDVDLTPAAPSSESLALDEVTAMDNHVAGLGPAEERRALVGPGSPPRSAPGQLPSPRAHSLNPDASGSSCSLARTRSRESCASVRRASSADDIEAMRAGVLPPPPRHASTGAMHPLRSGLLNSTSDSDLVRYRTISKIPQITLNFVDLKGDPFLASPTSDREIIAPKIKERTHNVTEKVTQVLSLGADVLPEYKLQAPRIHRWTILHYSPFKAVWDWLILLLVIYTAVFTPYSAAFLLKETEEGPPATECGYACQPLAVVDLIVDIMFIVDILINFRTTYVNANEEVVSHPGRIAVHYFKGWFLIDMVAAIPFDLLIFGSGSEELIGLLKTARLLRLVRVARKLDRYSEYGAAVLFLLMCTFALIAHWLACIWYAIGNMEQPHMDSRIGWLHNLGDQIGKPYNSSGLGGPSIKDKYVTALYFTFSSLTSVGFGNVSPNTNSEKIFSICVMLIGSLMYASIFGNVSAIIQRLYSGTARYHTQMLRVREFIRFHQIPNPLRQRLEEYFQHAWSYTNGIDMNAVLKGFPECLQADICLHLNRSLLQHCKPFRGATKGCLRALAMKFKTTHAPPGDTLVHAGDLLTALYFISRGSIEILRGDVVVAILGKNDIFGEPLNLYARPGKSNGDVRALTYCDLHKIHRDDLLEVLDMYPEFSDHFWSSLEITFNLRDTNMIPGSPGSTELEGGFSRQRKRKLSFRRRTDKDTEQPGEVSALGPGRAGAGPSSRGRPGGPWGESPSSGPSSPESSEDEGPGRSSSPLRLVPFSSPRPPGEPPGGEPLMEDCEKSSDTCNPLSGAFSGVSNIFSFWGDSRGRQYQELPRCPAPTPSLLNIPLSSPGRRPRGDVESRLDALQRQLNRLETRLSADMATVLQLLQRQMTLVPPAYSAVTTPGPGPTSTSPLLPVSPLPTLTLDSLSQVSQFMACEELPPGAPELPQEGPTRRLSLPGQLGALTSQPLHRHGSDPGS
# Chain of Cytochrome P450 3A4 (P08684 whole entry): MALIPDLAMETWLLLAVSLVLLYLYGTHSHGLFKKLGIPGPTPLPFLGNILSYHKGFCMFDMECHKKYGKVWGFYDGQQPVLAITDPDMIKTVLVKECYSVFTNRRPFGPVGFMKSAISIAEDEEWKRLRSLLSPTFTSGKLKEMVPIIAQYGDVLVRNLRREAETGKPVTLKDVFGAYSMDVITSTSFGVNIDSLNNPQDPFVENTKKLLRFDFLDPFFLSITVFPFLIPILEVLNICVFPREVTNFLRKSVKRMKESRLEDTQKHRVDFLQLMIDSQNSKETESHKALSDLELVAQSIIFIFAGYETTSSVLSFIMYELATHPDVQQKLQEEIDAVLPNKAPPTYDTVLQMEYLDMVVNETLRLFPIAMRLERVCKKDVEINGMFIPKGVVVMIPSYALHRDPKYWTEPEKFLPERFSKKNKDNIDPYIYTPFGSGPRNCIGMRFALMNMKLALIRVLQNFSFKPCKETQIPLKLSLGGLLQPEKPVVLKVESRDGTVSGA
smiles,measurement,setting,value
CCCCCCc1c(O)c(Cl)cc2c1O[C@]1(C2=O)C(Cl)=C(Cl)C(=O)N1C (stereo in doubt; form 2),Activity,Staphylococcus aureus [1],Active
same,Activity,Streptococcus pneumoniae [2],Active
same,Activity,Enterococcus faecium [3],Dose-dependent effect
same,Activity,Escherichia coli [4],Dose-dependent effect
same,Activity,Streptococcus pneumoniae [5],inactive
same,Activity,Pseudomonas aeruginosa [6],Active
same,Activity,Pseudomonas aeruginosa [7],inactive
same,Activity,Enterococcus faecium [8],inactive
same,Activity,Staphylococcus aureus [9],inactive
same,Activity,Pseudomonas aeruginosa [10],Dose-dependent effect
same,Activity,Escherichia coli [11],inactive
same,Activity,Enterococcus faecium [12],Active
same,Activity,Escherichia coli [13],Active
CCCCCCc1c(O)ccc2c1O[C@]1(C2=O)C(Cl)=C(Cl)C(=O)N1C [ARMENIASPIROLE A],Activity,Staphylococcus aureus [1],Active
same,Activity,Staphylococcus aureus [14],Dose-dependent effect
same,IC80,Staphylococcus aureus [15],125 nM
same,IC80,Escherichia coli [16],> 30000 nM
same,Survival,Staphylococcus aureus [17],Dose-dependent effect
same,Activity,Streptococcus pneumoniae [2],Active
same,IC50,Cytochrome P450 2D6,> 10000 nM
same,survival at 20 mg/kg/day,Staphylococcus aureus [18],0%
same,inhibition at 10 µM,hERG (KCNH2),< 35%
same,solubility,[19],25 µg/mL
same,clearance,[20],20 mL/min/kg
same,half-life,[21],3 h
same,degraded at 24 h,[22],30%
same,FC,Staphylococcus aureus [23],0.9
same,survival at 10 mg/kg/day,Staphylococcus aureus [24],33%
same,Activity,Streptococcus pneumoniae [5],inactive
same,FC,Staphylococcus aureus [25],0.05
same,Activity,Pseudomonas aeruginosa [6],Active
same,Cmax,[26],27400 ng/mL
same,FC,Staphylococcus aureus [27],0.8
same,Activity,Pseudomonas aeruginosa [7],inactive
same,Activity,Enterococcus faecium [8],inactive
same,survival at 3 mg/kg/day,Staphylococcus aureus [28],0%
same,IC80,Streptococcus pneumoniae [29],2300 nM
same,IC80,Enterococcus faecium [30],8200 nM
same,Activity,Staphylococcus aureus [9],inactive
same,FC,Staphylococcus aureus [31],2.8
same,IC50,Cytochrome P450 3A4,> 10000 nM
same,survival at 40 mg/kg/day,Staphylococcus aureus [32],50%
same,survival at 80 mg/kg/day,Staphylococcus aureus [33],50%
same,Vd,[34],2.4 L/kg
same,Activity,Escherichia coli [11],inactive
same,Activity,Enterococcus faecium [12],Active
same,FC,Staphylococcus aureus [35],1.7
same,FC,Staphylococcus aureus [36],0.2
same,degraded at 24 h,[37],< 10%
same,IC80,Pseudomonas aeruginosa [38],> 30000 nM
same,survival at 15 mg/kg/day,Staphylococcus aureus [39],67%
same,Activity,Escherichia coli [13],Active
same,Stability,[40],Stable
CC(C)CCCc1c(O)ccc2c1O[C@]1(C2=O)C(Cl)=C(Cl)C(=O)N1C [ARMENIASPIROLE B],Activity,Staphylococcus aureus [1],Active
same,Activity,Streptococcus pneumoniae [2],Active
same,solubility,[19],10 µg/mL
same,Activity,Streptococcus pneumoniae [5],inactive
same,Activity,Pseudomonas aeruginosa [6],Active
same,Activity,Pseudomonas aeruginosa [7],inactive
same,Activity,Enterococcus faecium [8],inactive
same,Activity,Staphylococcus aureus [9],inactive
same,Activity,Escherichia coli [11],inactive
same,Activity,Enterococcus faecium [12],Active
same,Activity,Escherichia coli [13],Active
same,Stability,[40],Stable
CC[C@H](C)CCCc1c(O)ccc2c1O[C@]1(C2=O)C(Cl)=C(Cl)C(=O)N1C [ARMENIASPIROLE C],Activity,Staphylococcus aureus [1],Active
same,Activity,Streptococcus pneumoniae [2],Active
same,solubility,[19],5 µg/mL
same,Activity,Streptococcus pneumoniae [5],inactive
same,Activity,Pseudomonas aeruginosa [6],Active
same,Activity,Pseudomonas aeruginosa [7],inactive
same,Activity,Enterococcus faecium [8],inactive
same,Activity,Staphylococcus aureus [9],inactive
same,Activity,Escherichia coli [11],inactive
same,Activity,Enterococcus faecium [12],Active
same,Activity,Escherichia coli [13],Active
same,Stability,[40],Stable
CN[C@H](CC(C)C)C(=O)N[C@H]1C(=O)N[C@@H](CC(N)=O)C(=O)N[C@H]2C(=O)N[C@H]3C(=O)N[C@H](C(=O)N[C@H](C(=O)O)c4cc(O)cc(O)c4-c4cc3ccc4O)[C@H](O)c3ccc(c(Cl)c3)Oc3cc2cc(c3O[C@@H]2O[C@H](CO)[C@@H](O)[C@H](O)[C@H]2O[C@H]2C[C@](C)(N)[C@H](O)[C@H](C)O2)Oc2ccc(cc2Cl)[C@H]1O [VANCOMYCIN],IC80,Staphylococcus aureus [15],400 nM
same,survival at 20 mg/kg/day,Staphylococcus aureus [41],100%
same,FC,Staphylococcus aureus [42],4.2
same,FC,Staphylococcus aureus [27],4
same,IC80,Streptococcus pneumoniae [29],200 nM
same,IC80,Enterococcus faecium [30],> 30000 nM
same,survival at 40 mg/kg/day,Staphylococcus aureus [32],100%
